The RNAGym collection of RNA variant scans (doi:10.1038/s41586-018-0170-7)

B1: tRNA (parent)
chain: GUUCCGUUGGCGUAAUGGUAACGCGUCUCCCUCCUAAGGAGAAGACUGCGGGUUCGAGUCCCGUACGGAACG

Variants of: B1
Assay: yeast fitness, log relative to wild type (ln ratio); higher = fitter; tRNA-Arg(CCU), competitive growth, 37 C, 1 M NaCl
Procedure, shortened: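 Genotype fitness is expressed as the natural log of its generations over those of the wild type. Each pool of the tRNA-Arg(CCU) variant library, carried on a HIS3 centromeric plasmid in BY4742 lacking the chromosomal gene, came from one of two independent transformations and grew 4 generations in SC-HIS at 30 °C before ~6.5 generations (~26.5 h) in SC-HIS 1M NaCl at 37 °C. Generation numbers used OD-scaled log2 output/input frequencies from 125 bp paired-end Illumina sequencing, combined across replicates by inverse-variance weighting.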

Row | Variant | yeast fitness (ln)
1 | GCUCCUUUGGCGUAAUGGUAACGCGUUUCCCUCCUAAGGAGACGAUUGCGGGUUCGAGUCCCGUACGGAGCG [U2C G6U C27U A43C C46U A70G] | -0.204
2 | GCUCCAUUGGCGUAAUGGUAACGCGUUUCCCUCCUAAGGAGAAGAUUGCGGGUUCGAGUCCCGUACGGAAUG [U2C G6A C27U C46U C71U] | -0.119
3 | GUUCCAUUGGCGUAAUGGUAACGCGUCUCCCUCCUAAGGAGAAGAUUGCGGGUUCGAGUCCCGUAAGGAACG [G6A C46U C66A] | -0.0719
4 | ACUCCUUUGGCGUAAUGGUAACGCGUUUCCCUCCUAAGGAGACGAUUGCGGGUUCGAGUCCCGUAAGGAGUG [G1A U2C G6U C27U A43C C46U C66A A70G C71U] | -0.0221
5 | AGUCCGUUGGCGUAAUGGUAACGCGUCUCCCUCCUAAGGAGAAGAUUGCGGGUUCGAGUCCCGUAAGGAGCG [G1A U2G C46U C66A A70G] | -0.152
6 | ACUCCGUUGGCGUAAUGGUAACGCGUCUCCCUCCUAAGGAGAAGACUGCGGGUUCGAGUCCCGUAUGGAGCG [G1A U2C C66U A70G] | -0.297
7 | AGUCCAUUGGCGUAAUGGUAACGCGUCUCCCUCCUAAGGAGACGAUUGCGGGUUCGAGUCCCGUACGGAGCG [G1A U2G G6A A43C C46U A70G] | -0.163
8 | AGUCCGUUGGCGUAAUGGUAACGCGUUUCCCUCCUAAGGAGAAGAUUGCGGGUUCGAGUCCCGUACGGAUUG [G1A U2G C27U C46U A70U C71U] | -0.0144
9 | ACUCCUUUGGCGUAAUGGUAACGCGUUUCCCUCCUAAGGAGAAGACUGCGGGUUCGAGUCCCGUACGGGUUG [G1A U2C G6U C27U A69G A70U C71U] | -0.467
10 | GCUCCGUUGGCGUAAUGGUAACGCGUCUCCCUCCUAAGGAGAAGAUUGCGGGUUCGAGUCCCGUAAGGAGUG [U2C C46U C66A A70G C71U] | -0.168
11 | AUUCCUUUGGCGUAAUGGUAACGCGUCUCCCUCCUAAGGAGAAGACUGCGGGUUCGAGUCCCGUAUGGGGCG [G1A G6U C66U A69G A70G] | -0.288
12 | ACUCCGUUGGCGUAAUGGUAACGCGUCUCCCUCCUAAGGAGACGACUGCGGGUUCGAGUCCCGUACGGGGCG [G1A U2C A43C A69G A70G] | -0.151
13 | AUUCCUUUGGCGUAAUGGUAACGCGUCUCCCUCCUAAGGAGACGACUGCGGGUUCGAGUCCCGUACGGGGUG [G1A G6U A43C A69G A70G C71U] | -0.398
14 | GCUCCGUUGGCGUAAUGGUAACGCGUUUCCCUCCUAAGGAGACGACUGCGGGUUCGAGUCCCGUACGGAUCG [U2C C27U A43C A70U] | -0.152
15 | GGUCCAUUGGCGUAAUGGUAACGCGUCUCCCUCCUAAGGAGAAGACUGCGGGUUCGAGUCCCGUAUGGGGCG [U2G G6A C66U A69G A70G] | -0.448
16 | AUUCCAUUGGCGUAAUGGUAACGCGUCUCCCUCCUAAGGAGAAGACUGCGGGUUCGAGUCCCGUAUGGAGCG [G1A G6A C66U A70G] | -0.184
17 | AGUCCGUUGGCGUAAUGGUAACGCGUCUCCCUCCUAAGGAGAAGAUUGCGGGUUCGAGUCCCGUAAGGAUUG [G1A U2G C46U C66A A70U C71U] | -0.152
18 | AGUCCGUUGGCGUAAUGGUAACGCGUUUCCCUCCUAAGGAGAAGAUUGCGGGUUCGAGUCCCGUAUGGGGUG [G1A U2G C27U C46U C66U A69G A70G C71U] | -0.267
19 | GUUCCAUUGGCGUAAUGGUAACGCGUCUCCCUCCUAAGGAGAAGAUUGCGGGUUCGAGUCCCGUACGGGGUG [G6A C46U A69G A70G C71U] | -0.146

Row | Variant | yeast fitness (ln)
20 | AGUCCAUUGGCGUAAUGGUAACGCGUUUCCCUCCUAAGGAGACGAUUGCGGGUUCGAGUCCCGUAUGGGUUG [G1A U2G G6A C27U A43C C46U C66U A69G A70U C71U] | -0.384
21 | GCUCCAUUGGCGUAAUGGUAACGCGUUUCCCUCCUAAGGAGACGACUGCGGGUUCGAGUCCCGUAUGGAUUG [U2C G6A C27U A43C C66U A70U C71U] | -0.309
22 | AUUCCGUUGGCGUAAUGGUAACGCGUCUCCCUCCUAAGGAGACGACUGCGGGUUCGAGUCCCGUACGGGAUG [G1A A43C A69G C71U] | -0.0687
23 | GGUCCAUUGGCGUAAUGGUAACGCGUCUCCCUCCUAAGGAGACGACUGCGGGUUCGAGUCCCGUAAGGGUUG [U2G G6A A43C C66A A69G A70U C71U] | -0.329
24 | AGUCCAUUGGCGUAAUGGUAACGCGUUUCCCUCCUAAGGAGACGAUUGCGGGUUCGAGUCCCGUACGGAGCG [G1A U2G G6A C27U A43C C46U A70G] | -0.224
25 | GCUCCUUUGGCGUAAUGGUAACGCGUCUCCCUCCUAAGGAGAAGACUGCGGGUUCGAGUCCCGUACGGAAUG [U2C G6U C71U] | -0.0615
26 | AGUCCAUUGGCGUAAUGGUAACGCGUUUCCCUCCUAAGGAGACGACUGCGGGUUCGAGUCCCGUAUGGGUUG [G1A U2G G6A C27U A43C C66U A69G A70U C71U] | -0.489
27 | GUUCCGUUGGCGUAAUGGUAACGCGUUUCCCUCCUAAGGAGACGAUUGCGGGUUCGAGUCCCGUACGGAUUG [C27U A43C C46U A70U C71U] | -0.093
28 | AGUCCGUUGGCGUAAUGGUAACGCGUUUCCCUCCUAAGGAGACGAUUGCGGGUUCGAGUCCCGUAAGGGGCG [G1A U2G C27U A43C C46U C66A A69G A70G] | -0.146
29 | AUUCCAUUGGCGUAAUGGUAACGCGUCUCCCUCCUAAGGAGACGAUUGCGGGUUCGAGUCCCGUACGGGGUG [G1A G6A A43C C46U A69G A70G C71U] | -0.252
30 | GGUCCAUUGGCGUAAUGGUAACGCGUUUCCCUCCUAAGGAGACGACUGCGGGUUCGAGUCCCGUAUGGAUCG [U2G G6A C27U A43C C66U A70U] | -0.0534
31 | GUUCCAUUGGCGUAAUGGUAACGCGUCUCCCUCCUAAGGAGAAGACUGCGGGUUCGAGUCCCGUACGGGACG [G6A A69G] | -0.0982
32 | GCUCCGUUGGCGUAAUGGUAACGCGUUUCCCUCCUAAGGAGACGAUUGCGGGUUCGAGUCCCGUAAGGAUUG [U2C C27U A43C C46U C66A A70U C71U] | -0.269
33 | GGUCCUUUGGCGUAAUGGUAACGCGUUUCCCUCCUAAGGAGAAGACUGCGGGUUCGAGUCCCGUAUGGAUUG [U2G G6U C27U C66U A70U C71U] | -0.343
34 | GCUCCUUUGGCGUAAUGGUAACGCGUUUCCCUCCUAAGGAGACGACUGCGGGUUCGAGUCCCGUACGGGGUG [U2C G6U C27U A43C A69G A70G C71U] | -0.281
35 | GGUCCAUUGGCGUAAUGGUAACGCGUCUCCCUCCUAAGGAGAAGAUUGCGGGUUCGAGUCCCGUACGGAGCG [U2G G6A C46U A70G] | -0.0796
36 | GCUCCAUUGGCGUAAUGGUAACGCGUUUCCCUCCUAAGGAGACGAUUGCGGGUUCGAGUCCCGUAUGGAACG [U2C G6A C27U A43C C46U C66U] | -0.0567
37 | GUUCCGUUGGCGUAAUGGUAACGCGUUUCCCUCCUAAGGAGACGACUGCGGGUUCGAGUCCCGUAUGGAAUG [C27U A43C C66U C71U] | -0.269
38 | AGUCCAUUGGCGUAAUGGUAACGCGUCUCCCUCCUAAGGAGAAGAUUGCGGGUUCGAGUCCCGUAUGGGUUG [G1A U2G G6A C46U C66U A69G A70U C71U] | -0.141
